From ChEMBL document CHEMBL1128719, “The synthesis, structure-activity, and structure-side effect relationships of a series of 8-alkoxy- and 5-amino-8-alkoxyquinolone antibacterial agents” (J Med Chem, 1995) come the findings set out here.

Series [1] relates to Bacteroides fragilis. Nature of the series: In vitro antibacterial activity against Bacteroides fragilis BFA. In kind it is functional. An outline of the steps: (§1)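 Microtitration (microdilution) MIC determination in μg/mL against a panel of Gram-positive, Gram-negative and anaerobic organisms. Values come from duplicate or triplicate experiments and are stated accurate to ±50%.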

The subject of series [2] is Clostridioides difficile. Nature of the series: In vitro antibacterial activity was tested for Clostridium diff CD1-1. The format is functional.
For series [3], the system named is Clostridium perfringens. The series is described as follows: In vitro antibacterial activity against Clostridium perfringens CP 3-1. The format is functional.
Series [4] deals with Escherichia coli. The series is described as follows: In vitro antibacterial activity was tested for Escherichia coli H560. The format is functional. Put shortly: as §1
Series [5] relates to Escherichia coli. Nature of the series: In vitro antibacterial activity was tested for Escherichia coli Vogel. In kind it is functional. An outline of the steps: as §1
Series [6] deals with Enterobacter cloacae. The series is described as follows: In vitro antibacterial activity was tested for Enterobacter cloacae HA2646. In kind it is functional.
Series [7] has as its system Klebsiella pneumoniae. Nature of the series: In vitro antibacterial activity was tested for Klebsiella pneumoniae MGH-2. The format is functional. An outline of the steps:
as §1

Series [8] is filed under the species Mus musculus. Nature of the series: (§2) Phototoxic skin reaction in depilated female CD-1 mice. The format is toxicity, organism-based. The following applies: in vivo. An outline of the steps: (§3)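 Female CD-1 mice, depilated, given a single oral or subcutaneous dose. UVA (320–400 nm) exposure for 3 h, starting 1 h post-dose. Initial doses were 30, 100 and 300 mg/kg. PTD50 (dose giving phototoxic skin reaction in 50% of mice) derived by probit method. First day of positive reaction and no-effect dose taken from raw data.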

The species entered for series [9] is Mus musculus. The series is described as §2. In kind it is functional. An outline of the steps:
as §3

Series [10] relates to Peptoniphilus asaccharolyticus. Nature of the series: In vitro antibacterial activity was tested for Pepto asac PA 3-1. The format is functional. An outline of the steps:
as §1

The test system of series [11] is Providencia rettgeri. The series is described as follows: In vitro antibacterial activity was tested for Providencia rettgeri H1771. The format is functional. An outline of the steps: as §1
Series [12] relates to Pseudomonas aeruginosa. Nature of the series: In vitro antibacterial activity was tested for Pseudomonas aeruginosa UI-18. The format is functional. An outline of the steps:
as §1

The subject of series [13] is Staphylococcus aureus. The series is described as follows: In vitro antibacterial activity was tested for Staphylococcus aureus H228. In kind it is functional. An outline of the steps:
as §1

Series [14] deals with Staphylococcus aureus. The series is described as follows: In vitro antibacterial activity was tested for Staphylococcus aureus UC-76. The format is functional. An outline of the steps:
as §1

Series [15] has as its system Streptococcus pneumoniae. Nature of the series: In vitro antibacterial activity was tested for Streptococcus pneumoniae SV-1. In kind it is functional. Put shortly:
as §1

The test system of series [16] is Streptococcus pyogenes. Nature of the series: In vitro antibacterial activity was tested for Streptococcus pyogenes C203. In kind it is functional. An outline of the steps:
as §1

The test system of series [17] is Enterococcus faecalis. Nature of the series: In vitro antibacterial activity was tested for Streptococcus faecalis MGH-2. The format is functional. Put shortly:
as §1

The subject of series [18] is Cutibacterium acnes. The series is described as follows: In vitro antibacterial activity was tested for Propion acnes PA5-1. In kind it is functional. An outline of the steps: as §1
Series [19] deals with V79. The series is described as follows: (§4) Clonogenic cytotoxicity against Chinese hamster V-79 cells. The format is functional, cell-based. The following applies: Cricetulus griseus. Put shortly:
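Chinese hamster V-79 cells grown overnight, then exposed to drug 3 h at 37 °C; drug medium replaced with fresh medium, cells incubated 5 days and scored for colony formation. IC50 (μg/mL) taken as concentration inhibiting colony formation by 50% versus control.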

Series [20] is filed under the species Mus musculus. The series is described as follows: Phototoxic skin reaction in depilated female CD-1 mice. The format is functional. An outline of the steps: as §3
For series [21], the system named is V79. The description is as §4. The format is functional, cell-based. The following applies: Cricetulus griseus. This is another data set of the same source.

SMILES strings stand for the structures. ≈ marks a conversion by molar mass, not a printed value. Bounds are passed on as bounds.

A word on the MIC: it is the smallest concentration in the dilution series that meets the test's criterion for growth inhibition. Read a low MIC as greater potency. Take `COc1c(N2CCC(N)C2)c(F)cc2c(=O)c(C(=O)O)cn(C3CC3)c12` (stereo unspecified): the MIC in series [1] was 0.2 µg/mL (≈ 0.553 µM); in series [2], 0.4 µg/mL (≈ 1.11 µM); in series [3], 0.1 µg/mL (≈ 0.277 µM); in [4], 0.013 µg/mL (≈ 0.036 µM); in series [5] it was 0.025 µg/mL (≈ 0.0692 µM); in [6], 0.025 µg/mL (≈ 0.0692 µM). Moreover, the minimal inhibitory concentration (MIC) in series [7] stood at 0.05 µg/mL (≈ 0.138 µM); in series [10], 0.8 µg/mL (≈ 2.21 µM); in [11], 0.1 µg/mL (≈ 0.277 µM); in [12] it was 0.4 µg/mL (≈ 1.11 µM); in series [13], 0.05 µg/mL (≈ 0.138 µM); in series [14] it was 0.013 µg/mL (≈ 0.036 µM). The minimal inhibitory concentration (MIC) came to 0.025 µg/mL (≈ 0.0692 µM) in series [15], 0.025 µg/mL (≈ 0.0692 µM) in [16], 0.05 µg/mL (≈ 0.138 µM) in series [17] and 0.4 µg/mL (≈ 1.11 µM) in [18]. The compound also had a PTD50 in [8] greater than 100 mg. In addition, in [9], the No effect dose worked out at 100 mg.
In the case of `Nc1c(F)c(N2CCC(N)C2)c(F)c2c1c(=O)c(C(=O)O)cn2C1CC1` (stereo unspecified), the MIC was 0.003 µg/mL (≈ 0.00823 µM) in series [4]; 0.006 µg/mL (≈ 0.0165 µM) in series [5]; 0.006 µg/mL (≈ 0.0165 µM) in series [6]; 0.006 µg/mL (≈ 0.0165 µM) in series [7]; 0.025 µg/mL (≈ 0.0686 µM) in [11]; 0.05 µg/mL (≈ 0.137 µM) in series [12]. Moreover, the MIC in series [13] was found to be 0.013 µg/mL (≈ 0.0357 µM); in series [14], 0.006 µg/mL (≈ 0.0165 µM); in [15], 0.006 µg/mL (≈ 0.0165 µM); in [16], 0.025 µg/mL (≈ 0.0686 µM); in series [17], 0.025 µg/mL (≈ 0.0686 µM). This compound also displayed a PTD50 in series [8] of 52 mg. Further, the No effect dose in [9] was 30 mg.
For the compound `NC1CCN(c2cc3c(cc2F)c(=O)c(C(=O)O)cn3C2CC2)C1` (stereo unspecified), the MIC was determined as 1.6 µg/mL (≈ 4.83 µM) in [1]; 12.5 µg/mL (≈ 37.7 µM) in series [2]; 0.1 µg/mL (≈ 0.302 µM) in [3]; 0.05 µg/mL (≈ 0.151 µM) in [4]; 0.025 µg/mL (≈ 0.0754 µM) in series [5]; 0.025 µg/mL (≈ 0.0754 µM) in series [6]. Besides, the MIC in series [7] amounted to 0.1 µg/mL (≈ 0.302 µM); in series [10], 1.6 µg/mL (≈ 4.83 µM); in series [11], 0.1 µg/mL (≈ 0.302 µM); in series [12] it was 0.1 µg/mL (≈ 0.302 µM); in [13], 0.025 µg/mL (≈ 0.0754 µM); in [14], 0.1 µg/mL (≈ 0.302 µM). The minimal inhibitory concentration (MIC) is 0.1 µg/mL (≈ 0.302 µM) in series [15], 0.006 µg/mL (≈ 0.0181 µM) in series [16], 0.05 µg/mL (≈ 0.151 µM) in series [17] and 1.6 µg/mL (≈ 4.83 µM) in [18]. Further, in series [8], the PTD50 is greater than 300 mg. Further, in series [9], the No effect dose is 300 mg.
By IC50 is commonly meant the concentration at which inhibition is half-maximal. Low values mean higher potency, high ones lower potency. Turning to `NCC1CCCN(c2cc3c(cc2F)c(=O)c(C(=O)O)cn3C2CC2)C1` (stereo unspecified), the MIC in series [4] was found to be 0.4 µg/mL (≈ 1.11 µM); in series [5], 0.4 µg/mL (≈ 1.11 µM); in series [6], 0.4 µg/mL (≈ 1.11 µM); in series [7] it was 0.8 µg/mL (≈ 2.23 µM); in series [11], 1.6 µg/mL (≈ 4.45 µM); in [12], 3.1 µg/mL (≈ 8.63 µM). The MIC in series [13] came to 0.8 µg/mL (≈ 2.23 µM); in series [14], 0.1 µg/mL (≈ 0.278 µM); in [15] it was 0.1 µg/mL (≈ 0.278 µM); in series [16] it was 0.05 µg/mL (≈ 0.139 µM); in [17], 0.2 µg/mL (≈ 0.556 µM). This compound also had an IC50 in series [19] of 220 µg/mL (≈ 612 µM).
`CCOc1c(N2CCC(N)C2)c(F)c(N)c2c(=O)c(C(=O)O)cn(C3CC3)c12` (stereo unspecified): the MIC amounted to 3.1 µg/mL (≈ 7.94 µM) in [1]; 12.5 µg/mL (≈ 32 µM) in series [2]; 0.4 µg/mL (≈ 1.02 µM) in [3]; 0.05 µg/mL (≈ 0.128 µM) in [4]; 0.05 µg/mL (≈ 0.128 µM) in series [5]; 0.1 µg/mL (≈ 0.256 µM) in [6]. Moreover, the MIC in [7] was 0.2 µg/mL (≈ 0.512 µM); in [10], 0.8 µg/mL (≈ 2.05 µM); in series [11], 0.4 µg/mL (≈ 1.02 µM); in [12], 3.1 µg/mL (≈ 7.94 µM); in series [13], 0.05 µg/mL (≈ 0.128 µM); in series [14], 0.013 µg/mL (≈ 0.0333 µM). The MIC is 0.05 µg/mL (≈ 0.128 µM) in [15], 0.1 µg/mL (≈ 0.256 µM) in series [16], 0.1 µg/mL (≈ 0.256 µM) in series [17] and 3.1 µg/mL (≈ 7.94 µM) in series [18]. In series [8], this compound had a PTD50 greater than 100 mg. For the same compound, the No effect dose in [20] amounted to 100 mg. The compound further showed an IC50 in [21] of 220 µg/mL (≈ 564 µM).
For `NCC1CCCN(c2c(F)cc3c(=O)c(C(=O)O)cn(C4CC4)c3c2Cl)C1` (stereo unspecified), the minimal inhibitory concentration (MIC) was found to be 0.05 µg/mL (≈ 0.127 µM) in [4]; 0.1 µg/mL (≈ 0.254 µM) in [5]; 0.2 µg/mL (≈ 0.508 µM) in [6]; 0.2 µg/mL (≈ 0.508 µM) in series [7]; 0.2 µg/mL (≈ 0.508 µM) in series [11]; 1.6 µg/mL (≈ 4.06 µM) in series [12]. In addition, the MIC worked out at 0.025 µg/mL (≈ 0.0635 µM) in series [13]; 0.003 µg/mL (≈ 0.00762 µM) in series [14]; 0.003 µg/mL (≈ 0.00762 µM) in [15]; 0.003 µg/mL (≈ 0.00762 µM) in series [16]; 0.05 µg/mL (≈ 0.127 µM) in series [17]. In [19], this compound displayed a concentration for half-maximal inhibition (IC50) of 17 µg/mL (≈ 43.2 µM).
As for `COc1c(N2CCCC(N)C2)c(F)c(N)c2c(=O)c(C(=O)O)cn(C3CC3)c12` (stereo unspecified), the MIC in [1] came out at 1.6 µg/mL (≈ 4.1 µM); in series [2] it was 1.6 µg/mL (≈ 4.1 µM); in series [3], 0.2 µg/mL (≈ 0.512 µM); in series [4], 0.05 µg/mL (≈ 0.128 µM); in series [5] it was 0.1 µg/mL (≈ 0.256 µM); in [6], 0.1 µg/mL (≈ 0.256 µM). Moreover, the MIC stood at 0.2 µg/mL (≈ 0.512 µM) in [7]; 0.8 µg/mL (≈ 2.05 µM) in series [10]; 0.4 µg/mL (≈ 1.02 µM) in series [11]; 1.6 µg/mL (≈ 4.1 µM) in [12]; 0.025 µg/mL (≈ 0.064 µM) in [13]; 0.006 µg/mL (≈ 0.0154 µM) in series [14]. Also, the MIC in series [15] was 0.006 µg/mL (≈ 0.0154 µM); in series [16], 0.013 µg/mL (≈ 0.0333 µM); in [17], 0.05 µg/mL (≈ 0.128 µM); in series [18] it was 0.4 µg/mL (≈ 1.02 µM). The PTD50 in series [8] is greater than 100 mg. In series [20], this compound came in with a No effect dose of 100 mg. Further, the midpoint of inhibition in [21], the IC50, lay at 290 µg/mL (≈ 743 µM).
